Activity calls are given as the source filed them. The rule behind the calls is not given here.
Tests used:
[1] = Cytotoxicity against human HT29-AK cells after 72 hrs by MTT assay; type: functional, cell-based
MDA-MB-231 = assay: Cytotoxicity against human MDA-MB-231 cells after 72 hrs by MTT assay; type: functional, cell-based; conditions: MDA-MB-231, 72 h
MCF7 = assay: Cytotoxicity against human MCF7 cells after 72 hrs by MTT assay; type: functional, cell-based; conditions: MCF7, 72 h
Plasmodium falciparum = assay: Antimalarial activity after 48 hrs against chloroquine-sensitive Plasmodium falciparum 3D7 by [3H]hypoxanthine uptake; type: functional, organism-based
Nucleic Acid [2] = assay: Binding affinity to poy A-poly U RNA assessed as change in thermal melting temperature at compound to polynucleotide ratio of 0.3 at pH 7 by […]; type: nucleic-acid assay
In short: (§1)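 Thermal melting of ds-polynucleotides at r = [compound]/[polynucleotide] = 0.3, pH 7 Na cacodylate buffer 0.02 M (I = 0.005 M; poly A–poly T at I = 0.05 M); ΔTm reported, error ±0.5 °C.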

Nucleic Acid [3] = assay: Binding affinity to poy A-poly T DNA assessed as change in thermal melting temperature at compound to polynucleotide ratio of 0.3 at pH 7 by […]; type: nucleic-acid assay; in short: as §1
Calf thymus DNA [4] = assay: Binding affinity to calf thymus DNA by fluorimetric binding titration study; type: nucleic-acid assay; conditions: Bos taurus
Nucleic Acid [5] = assay: Binding affinity to poy A-poly U RNA by fluorimetric binding titration study; type: nucleic-acid assay
HL-60 [6] = assay: Cytotoxicity against human HL60 cells after 72 hrs by MTT assay; type: functional, cell-based; conditions: HL-60, 72 h
In short: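 MTT viability: 2.5 × 10^4 cells/well in triplicate, exposed to 0.01–100 µM compound for 72 h at 37 °C, 5% CO2; MTT 3 h at 37 °C, SDS/DMF lysis 4 h; absorbance 570 nm (reference 590 nm); expressed as % of vehicle-only cells; IC50 from individual inhibition curves; means of three experiments with SD.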

Calf thymus DNA [7] = assay: Binding affinity to calf thymus DNA assessed as change in thermal melting temperature at compound to polynucleotide ratio of 0.3 at pH 7 by thermal melting analysis; conditions: Bos taurus
HL-60 [8] = assay: Induction of apoptosis in human HL60 cells assessed as induction of mitochondrial membrane depolarization by tetramethylrhodamine ethyl ester-based flow cytometry; type: functional, cell-based
In short: (§2)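 HL60 cells treated 24 h; 5 × 10^5 cells washed in HBSS, loaded with 50 nM TMRE in HBSS for 10 min at 37 °C; ≥500 cells read by flow cytometry on FL-2 to score depolarised mitochondria; mean ± SD of three independent experiments, Mann-Whitney U vs drug blank.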

HL-60 [9] = assay: Induction of apoptosis in human HL60 cells assessed as induction of mitochondrial membrane depolarization at 1 uM by tetramethylrhodamine ethyl ester-based flow cytometry; type: functional, cell-based; in short: as §2
HL-60 [10] = assay: Induction of apoptosis in human HL60 cells assessed as induction of mitochondrial membrane depolarization at 10 uM after 24 hrs by tetramethylrhodamine ethyl ester-based flow cytometry; type: functional; in short: as §2
HL-60 [11] = assay: Induction of apoptosis in human HL60 cells assessed as accumulation at sub-G0/G1 phase after 24 hrs by propidium iodide-based flow cytometry; type: functional, cell-based
In short: (§3)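 HL60 cells treated 24 h; 1 × 10^6 cells washed in HBSS, fixed in ice-cold 70% ethanol at −20 °C for 2 h, stained with PI (40 µg/mL) plus RNase 0.1 mg/mL and 3.8 mM sodium citrate in PBS, 30 min at 37 °C; ≥5000 cells read on FL-2; sub-G0/G1 fraction from DNA content; mean ± SD of three independent experiments, Mann-Whitney U vs drug blank.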

HL-60 [12] = assay: Induction of apoptosis in human HL60 cells assessed as accumulation at sub-G0/G1 phase at 10 uM after 24 hrs by propidium iodide-based flow cytometry; type: functional; in short: as §3
HL-60 [13] = assay: Induction of apoptosis in human HL60 cells assessed as caspase-3 activation after 24 hrs by Western blot analysis; type: functional, cell-based
In short: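 HL60 cells treated 24 h with 0.5, 1.0, 5 or 10 µM alongside untreated control; 3 × 10^6 cells washed and sonicated, protein by Bradford; 20 µg per lane denatured 3 min at 95 °C, resolved on 14% SDS–PAGE, transferred to nitrocellulose; read-out pro-caspase-3 (32 kDa) and processed active subunit.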

Nucleic Acid [14] = assay: Binding affinity to poy A-poly U RNA assessed as intercalation into double helix by circular dichroism analysis; type: nucleic-acid assay
Calf thymus DNA [15] = assay: Binding affinity to calf thymus DNA assessed as intercalation into double helix by circular dichroism analysis; type: nucleic-acid assay; conditions: Bos taurus
In short: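 CD spectra of ct-DNA (1 × 10^-5 mol dm^-3) titrated at various r = [compound]/[ctDNA], change followed at 280 nm; induced acridine CD band at ct-DNA 1 × 10^-4 mol dm^-3; pH 7 Na cacodylate buffer, I = 0.05 M.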

Row | Compound | IC50 [1] [µM] | IC50 (MDA-MB-231) [µM] | IC50 (MCF7) [µM] | IC50 (Plasmodium falciparum) [µM] | ΔTm (Nucleic Acid [2]) [°C] | ΔTm (Nucleic Acid [3]) [°C] | Ks (Calf thymus DNA [4]) [×10⁶ /M] | Ks (Nucleic Acid [5]) [×10⁶ /M] | IC50 (HL-60 [6]) [µM] | ΔTm (Calf thymus DNA [7]) [°C] | Activity (HL-60 [8]) | Activity (HL-60 [9]) | Activity (HL-60 [10]) [%] | Activity (HL-60 [11]) | Activity (HL-60 [12]) [%] | Activity (HL-60 [13]) | Activity (Nucleic Acid [14]) | Activity (Calf thymus DNA [15])
1 | C[C@H]1[C@@H](O)O[C@@H]2O[C@@]3(C)CC[C@H]4[C@H](C)CC[C@@H]1[C@@]24OO3 [ARTENIMOL] | 16.1 | 99.8 | 45.2 | 0.0023 |  |  |  |  |  |  |  |  |  |  |  |  |  | 
2 | COc1ccc2nc3cc(Cl)ccc3c(NCCN)c2c1 | 6.57 | 8.12 |  |  | 2.2 | 2.9 | 1 | 1 | 12.5 | 9.3 |  |  |  |  |  |  |  | 
3 | COc1ccc2nc3cc(Cl)ccc3c(NCCCNC(=O)C[C@H]3O[C@@H]4O[C@@]5(C)CC[C@H]6[C@H](C)CC[C@@H]([C@H]3C)[C@@]46OO5)c2c1 | 9.91 | 11.6 | 11.8 | 0.0224 |  |  |  |  | 3.08 |  | Dose-dependent effect | Active | 98 | Dose-dependent effect | 57 | Dose-dependent effect |  | 
4 | COc1ccc2nc3cc(Cl)ccc3c(NCCCCNC(=O)C[C@H]3O[C@@H]4O[C@@]5(C)CC[C@H]6[C@H](C)CC[C@@H]([C@H]3C)[C@@]46OO5)c2c1 | 247 | 43.3 | 11.7 | 0.0203 |  |  |  |  | 1.58 |  |  |  |  |  |  |  |  | 
5 | COc1ccc2nc3cc(Cl)ccc3c(N3CCN(C(=O)C[C@H]4O[C@@H]5O[C@@]6(C)CC[C@H]7[C@H](C)CC[C@@H]([C@H]4C)[C@@]57OO6)CC3)c2c1 | > 750 | 21.1 | 3.51 | 0.29 |  |  |  |  | 0.56 |  |  |  |  |  |  |  |  | 
6 | COc1ccc2nc3cc(Cl)ccc3c(NCCNC(=O)C[C@H]3O[C@@H]4O[C@@]5(C)CC[C@H]6[C@H](C)CC[C@@H]([C@H]3C)[C@@]46OO5)c2c1 | 194 | 49 | 13.7 | 0.00596 | 2.4 | 0.6 | 1 | 1 | 1.17 | 3.1 |  |  |  |  |  |  | inactive | inactive

From ChEMBL document CHEMBL1153331, “Antitumour and antimalarial activity of artemisinin-acridine hybrids” (Bioorg Med Chem Lett, 2009)
